Data set [1] addresses T1, Androgen receptor (Homo sapiens) (UniProt P10275).
T1 sequence (whole entry): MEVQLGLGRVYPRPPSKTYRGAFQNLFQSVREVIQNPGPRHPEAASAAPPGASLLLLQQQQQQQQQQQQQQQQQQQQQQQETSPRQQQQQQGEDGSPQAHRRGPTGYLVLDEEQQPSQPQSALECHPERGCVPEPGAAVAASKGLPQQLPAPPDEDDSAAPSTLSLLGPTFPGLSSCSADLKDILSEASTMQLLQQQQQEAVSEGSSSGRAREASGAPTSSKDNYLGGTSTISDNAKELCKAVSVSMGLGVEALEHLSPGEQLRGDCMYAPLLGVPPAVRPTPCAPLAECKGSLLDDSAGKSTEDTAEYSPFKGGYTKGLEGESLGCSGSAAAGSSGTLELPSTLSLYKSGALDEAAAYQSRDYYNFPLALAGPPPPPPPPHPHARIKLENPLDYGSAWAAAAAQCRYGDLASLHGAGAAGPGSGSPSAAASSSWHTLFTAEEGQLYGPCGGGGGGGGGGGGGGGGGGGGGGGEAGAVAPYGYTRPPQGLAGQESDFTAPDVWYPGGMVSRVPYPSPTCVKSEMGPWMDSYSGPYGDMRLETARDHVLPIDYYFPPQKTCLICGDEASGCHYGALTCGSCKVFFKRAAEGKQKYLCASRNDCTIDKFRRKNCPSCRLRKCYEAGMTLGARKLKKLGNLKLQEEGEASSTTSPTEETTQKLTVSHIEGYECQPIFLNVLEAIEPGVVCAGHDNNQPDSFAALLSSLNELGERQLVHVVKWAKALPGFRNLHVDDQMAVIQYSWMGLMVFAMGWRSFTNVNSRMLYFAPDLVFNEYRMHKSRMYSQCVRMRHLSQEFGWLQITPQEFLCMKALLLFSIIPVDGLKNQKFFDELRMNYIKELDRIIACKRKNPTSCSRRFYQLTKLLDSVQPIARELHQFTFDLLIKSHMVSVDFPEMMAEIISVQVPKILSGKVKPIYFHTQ
The data set is described as follows: Displacement of SRC2 peptide from activation function 2 domain of androgen receptor (unknown origin).

In data set [2] the target is T1, Androgen receptor (Homo sapiens). The data set is described as follows: Inhibition of androgen receptor binding function 3 in eGFP-expressing human LNCAP cells containing androgen-responsive probasin-derived promoter assessed as reduction in androgen receptor transcriptional activity at 3 uM after 3 days. The format is cell-based.
Data set [3] addresses T2, Androgen receptor (Homo sapiens, UniProt P10275).
T2 sequence (P10275 whole entry): T1 sequence (whole entry)
The data set is described as follows: Inhibition of androgen receptor binding function 3 in human LNCAP cells containing androgen-responsive probasin-derived promoter assessed as reduction in PSA expression after 3 days by […] assay. Type of data set: cell-based. In a few lines: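 PSA levels measured in LNCaP cells across a dose range (0−6.25 μM in dose-response curve); IC50 from the dose-dependent decrease of PSA.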

In data set [4] the target is T1, Androgen receptor (Homo sapiens). The data set is described as follows: Displacement of androgen from androgen binding site of androgen receptor (unknown origin).
The target of data set [5] is T2, Androgen receptor. The data set is described as follows: Inhibition of androgen receptor binding function 3 in eGFP-expressing human LNCAP cells containing androgen-responsive probasin-derived promoter assessed as reduction in androgen receptor transcriptional activity after 3 days. Type of data set: cell-based. In outline:
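eGFP reporter of AR transcriptional activity in LNCaP cells; concentration titration (0−12.5 μM in dose-response); mean of two independent experiments in triplicate (n = 6), SEM; IC50 by fitting log inhibitor concentration vs % activation.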

The subject of the next data set is MR49F. The data set is described as follows: Antiproliferative activity against enzalutamide-resistant human MR49F cells at 10 uM after 4 days by MTS assay. Type of data set: functional, cell-based. (In general: Tetrazolium assays rely on reduction of a dye to a coloured formazan, in cell work by metabolically active cells.)
Data set [6] can be described thus: Solubility of the compound at high drug level. The format is physicochemical.
For another data set, the system named is LNCaP. The data set is described as follows: Antiproliferative activity against human LNCAP cells after 4 days by MTS assay. Type of data set: functional, cell-based. As to conditions: 96 h. In outline: (§1)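 MTS viability assay in LNCaP (androgen-stimulated), enzalutamide-resistant MR49F (LNCaP-derived) and androgen-independent PC3 cells; compounds added in serial concentrations, viability read after 4 days of incubation; IC50 from dose-response curves.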

In another data set the test system is PC-3. The data set is described as follows: Antiproliferative activity against androgen receptor-independent human PC3 cells after 4 days by MTS assay. The format is functional, cell-based. In a few lines:
as §1

Data set [7] concerns the target T2, Androgen receptor.
The target in data set [8] is T1, Androgen receptor (Homo sapiens). The data set is described as follows: Direct reversible binding affinity to super-streptavidin bound biotinylated androgen receptor ligand binding domain (unknown origin) expressed in Escherichia coli BL21 by bio-layer Interferometry assay. In a few lines:
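Biolayer interferometry of direct, reversible binding to AR LBD; dose-response with compound at 0−50 μM or 0−100 μM.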
A general note: In BLI a coated tip is dipped into the sample, and binding shifts an interference pattern.

A short description of data set [9]: Antiproliferative activity against enzalutamide-resistant human MR49F cells after 4 days by MTS assay. Type of data set: functional, cell-based. Particulars: 96 h. In outline:
as §1

Calls of active or inactive are those of the source. No cut-off for these calls is given here.

In the case of `Cc1ccc2cc(C(=O)N(Cc3ccc(C)o3)C(C)C)[nH]c2c1`, the inhibition result in data set [1] and in data set [4] was “inactive” each time. For the same molecule, in data set [2], the inhibition is greater than 50%. For the same molecule, the IC50 at Androgen receptor [3] was determined as 1650 nM; at Androgen receptor [5], 2890 nM.

With `Cc1ccc(CN(C)C(=O)c2cc3cc(F)ccc3[nH]2)o1`, the inhibition result in data set [1] and in [4] was “inactive” in each case. Besides, in data set [2], the inhibition was greater than 50%. The IC50 turned out to be 6560 nM at Androgen receptor [3] and 9440 nM on Androgen receptor [5].

As to `Cc1ccc(CN(C(=O)c2cc3cc(F)ccc3[nH]2)C(C)C)o1`, the inhibition result in data set [1] and in [4] was “inactive” throughout. In addition, the inhibition in data set [2] is greater than 50%. For the same molecule, the IC50 came to 1380 nM at Androgen receptor [3] and 1100 nM at Androgen receptor [5].

Regarding `CC(C)N(Cc1ccco1)C(=O)c1cc2cc(C(F)(F)F)ccc2[nH]1`, the inhibition entry in [1] and in [4] was “inactive” in each case. Moreover, the inhibition in data set [2] is greater than 50%. In addition, the results for the IC50 at Androgen receptor [3] and at Androgen receptor [5] were 5290 nM and 5200 nM, respectively.

For `N#CCCN(Cc1ccccc1)C(=O)c1cc2ccccc2[nH]1`, the inhibition entry in data set [1] and in [4] was “inactive” in each case. For the same molecule, the inhibition in data set [2] is greater than 50%. The figures for the IC50 at Androgen receptor [3] and at Androgen receptor [5] were 4580 nM and 7510 nM, respectively.

In the case of `CNC(=O)c1ccc(N2C(=S)N(c3ccc(C#N)c(C(F)(F)F)c3)C(=O)C2(C)C)cc1F`, the inhibition result in the data set on MR49F is “inactive”.

Turning to `Cc1ccc2cc(C(=O)N(Cc3ccco3)C(C)C)[nH]c2c1`, the inhibition result in [1] and in data set [4] was “inactive” throughout. Moreover, the inhibition in data set [2] is greater than 50%. The IC50 was determined as 850 nM at Androgen receptor [3] and 1020 nM at Androgen receptor [5].

On to `CC(C)N(Cc1ccco1)C(=O)c1cc2cc(F)ccc2[nH]1`, for which, in [6], the solubility result was “Insoluble”. For the same molecule, the inhibition result in data set [1] and in data set [4] was “inactive” in each case. In addition, in [2], the inhibition was greater than 50%. In addition, the values for the IC50 on Androgen receptor [3] and on Androgen receptor [5] were 500 nM and 600 nM, respectively.

As for `CC(C)N(Cc1ccco1)C(=O)c1cc2ccc(F)cc2[nH]1`, the solubility entry in [6] is on record as “Insoluble”. Also, the inhibition entry in data set [1] and in data set [4] was “inactive” throughout. Also, the inhibition in data set [2] was greater than 50%. Besides, the IC50 turned out to be 530 nM at Androgen receptor [3] and 430 nM on Androgen receptor [5].

With `CN(Cc1ccc(Br)o1)C(=O)c1cc2ccc(F)cc2[nH]1`, the inhibition entry in data set [1] and in data set [4] was “inactive” each time. Moreover, the inhibition in data set [2] is greater than 50%. In addition, the IC50 at Androgen receptor [3] was found to be 8090 nM; at Androgen receptor [5], 15700 nM.

Take `Cc1ccc(CN(C(=O)c2cc3cccc(F)c3[nH]2)C(C)C)o1`: the inhibition result in data set [1] and in data set [4] was “inactive” in each case. In addition, in data set [2], the inhibition is greater than 50%. Further, the IC50 at Androgen receptor [3] turned out to be 1200 nM; at Androgen receptor [5] it was 1000 nM.

Regarding `Cc1ccc(CN(C(=O)c2cc3ccc(F)cc3[nH]2)C(C)C)o1`, the half-maximal inhibitory concentration (IC50) with LNCaP amounted to 550 nM; at Androgen receptor [3], 840 nM; on Androgen receptor [5], 700 nM; against Androgen receptor [7], 2180 nM; in data set [9], 1310 nM. Moreover, the inhibition result (with PC-3; in data set [1]; in [4]) was “inactive” in each case. In addition, in data set [2], the inhibition was greater than 50%. In data set [8], the result was Active.

On to `Cc1ccc2[nH]c(C(=O)N(Cc3ccc(C)o3)C(C)C)cc2c1`, for which the inhibition result in data set [1] and in [4] was “inactive” in each case. The inhibition in [2] was greater than 50%. Besides, the results for the IC50 on Androgen receptor [3] and at Androgen receptor [5] were 1770 nM and 2670 nM, respectively.

On to `O=C(c1cc2ccc(F)cc2[nH]1)N(Cc1ccco1)Cc1ccco1`, for which the inhibition result in [1] and in [4] was “inactive” in each case. Also, the inhibition in [2] was greater than 50%. Further, the half-maximal inhibitory concentration (IC50) was 5480 nM on Androgen receptor [3] and 4040 nM on Androgen receptor [5].

As for `Cc1ccc2[nH]c(C(=O)N(Cc3ccco3)C(C)C)cc2c1`, the inhibition entry in data set [1] and in data set [4] was “inactive” in each case. The inhibition in [2] is greater than 50%. In addition, the values for the IC50 at Androgen receptor [3] and on Androgen receptor [5] were 1200 nM and 1300 nM, respectively.

In the case of `Cc1ccc(CN(C(=O)c2cc3ccccc3[nH]2)C(C)C)o1`, the inhibition entry in [1] and in data set [4] was “inactive” throughout. The inhibition in [2] was greater than 50%. The IC50 at Androgen receptor [3] is 3420 nM; on Androgen receptor [5], 3320 nM. Further, the Activity entry in data set [8] was “Dose-dependent effect”.

As to `COCCN(Cc1ccco1)C(=O)c1cc2cc(F)ccc2[nH]1`, the inhibition entry in [1] and in data set [4] was “inactive” throughout. Further, the inhibition in data set [2] was greater than 50%. The figures for the IC50 on Androgen receptor [3] and at Androgen receptor [5] were 6620 nM and 6470 nM, respectively.

Regarding `CN(Cc1ccc(Br)s1)C(=O)c1cc2ccc(F)cc2[nH]1`, the inhibition entry in data set [1] and in [4] was “inactive” throughout. Also, in data set [2], the inhibition is greater than 50%. For the same molecule, the values for the IC50 on Androgen receptor [3] and on Androgen receptor [5] were 3060 nM and 3530 nM, respectively.

In the case of `CN(Cc1cccs1)C(=O)c1cc2ccc(F)cc2[nH]1`, the inhibition entry in [1] and in [4] was “inactive” throughout. For the same molecule, the inhibition in [2] is greater than 50%. Also, the values for the IC50 on Androgen receptor [3] and on Androgen receptor [5] were 5450 nM and 3380 nM, respectively.

As a reminder, the inhibition is the relative decrease from the control value, in per cent. In general, IC50 refers to the midpoint of a concentration-inhibition curve.

The record behind these values is ChEMBL document CHEMBL3351962, “Discovery of 1H-indole-2-carboxamides as novel inhibitors of the androgen receptor binding function 3 (BF3)” (J Med Chem, 2014).
